DNA FID counter: compounds displacing fluorescent DNA intercalator, primary screen, artefact control for HCV NS3 helicase inhibitor project, biochemical, FID fluorescence. DNA fluorescent intercalator displacement. inhibition, % at 7.9 µM. 0.17% of 290,000 active. AID 1845, 2009; in the data active = inhibition above about 37%;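 also: 0% = vehicle and 100% = reference compound; higher means more ethidium bromide displaced from hairpin DNA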
VIM-2 inh: VIM-2 metallo-beta-lactamase inhibitors, primary screen, biochemical, epi-absorbance readout, Pseudomonas aeruginosa enzyme. purified VIM-2, nitrocefin hydrolysis, epi-absorbance fluorescence. inhibition, % at 5.6 µM. 0.89% of 290,000 active. AID 1527, 2009;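 active = inhibition above the mean of all tested compounds plus 3 SD, cutoff set per screening run, cut at about 7.5% in these data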;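 also: red hydrolysis product quenches plate fluorescence so inhibitors raise well fluorescence; 0% = enzyme with DMSO and 100% = DMSO without enzyme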
SUMO HTRF inh: inhibitors of in vitro SUMOylation cascade, primary screen, biochemical, HTRF, uHTS | SUMO-conjugating enzyme UBC9 (Homo sapiens), P63279 | HTRF SUMOylation assay, SAE1/SAE2 + UBC9 | inhibition, % at 35 µM | 0.36% of 290,000 active | AID 2006, 2009; in the data active = inhibition above about 50%, passing the limit was not always enough
Target sequence (P63279 whole entry, looked up): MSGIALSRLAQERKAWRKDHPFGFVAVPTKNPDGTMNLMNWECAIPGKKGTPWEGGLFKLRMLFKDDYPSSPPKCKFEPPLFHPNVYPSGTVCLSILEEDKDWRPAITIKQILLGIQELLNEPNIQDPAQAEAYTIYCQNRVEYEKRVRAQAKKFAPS
IMP-1 inh: IMP-1 metallo-beta-lactamase inhibitors, primary screen, biochemical, epi-absorbance readout, Pseudomonas aeruginosa enzyme; metallo-beta-lactamase IMP-1 (Pseudomonas aeruginosa); purified IMP-1, nitrocefin hydrolysis, epi-absorbance fluorescence; inhibition, % at 5.6 µM; 0.45% of 290,000 active;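 active = inhibition above the mean plus 3 SD of all compounds in the same screening run, cut at about 4.5% in these data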;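 also: 0% = IMP-1 with DMSO and 100% = DMSO wells lacking enzyme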
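assay system = purified recombinant IMP-1 metallo-beta-lactamase enzyme | schedule = 15 min preincubation plus 25 min reaction at 25 °C | signal = Epi-absorbance fluorescence, 480 nm excitation, 530 nm emission | read-out basis = percent inhibition from optical density relative to buffer-blank wells | controls = IMP-1 with DMSO as 0%, enzyme-free DMSO as 100%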
NALP1 inh: NALP1 inflammasome inhibitors in reconstituted yeast, colorimetric, S. cerevisiae, triplicate retest | S. cerevisiae NALP1/ASC/caspase-1 growth, X-gal OD620, 72 h | inhibition, % at 10 µM | 0.61% of 280,000 active; in the data active = inhibition mostly above about 24%, no sharp cut-off; inactive = mostly below about 32%
SUMO Mot1 rescue: yeast Mot1-301 growth rescue at high temperature, primary screen, SUMOylation pathway inhibitor project, S. cerevisiae, ATP luminescence, 38.5C | 1% of 320,000 active | S. cerevisiae Mot1-301 growth rescue; percent above DMSO median, 100 means doubled | growth rescue, % at 18.8 µM;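 active = every valid replicate shows activation above 250% relative to neutral control wells; inactive = the rest, any valid replicate at or below 250%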;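 also: OY570 slx delta 5 strain wells were the positive control but not used for scaling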
An asterisk follows results filed as active; x = no result given. An excerpt weighted towards active compounds, which were near 2.9% of everything screened.

SMILES | DNA FID counter | VIM-2 inh | SUMO HTRF inh | IMP-1 inh | NALP1 inh | SUMO Mot1 rescue
O=C1[C@H]2[C@@H](c3ccc(F)cc3)N3C(=O)N(c4ccc(Br)cc4)C(=O)[C@@]3(Cc3ccccc3)[C@H]2C(=O)N1C1CCCCC1 | -15.4 | -0.7 | -12.8 | -0.5 | 10.2 | 9.1
CCN1C(=O)c2cccc3c(S(=O)(=O)NCc4ccccc4)ccc1c23 | x | x | x | x | x | -17.5
Cc1c(NC(=S)N/N=C\c2ccccc2O)c(=O)n(-c2ccccc2)n1C | -17.1 | 7.8* | 5.2 | -4.3 | 27.6 | -8.3
CC(=O)c1c2c3c(c(Br)ccc3n(C)c1=O)C(=O)c1ccccc1-2 | 18.3 | 30.5* | x | 6.7* | 18.8 | -12.2
Cc1ccc2c(c1C)NC(C(=O)O)C1CC=CC21 (stereo not drawn) | x | x | 58.1* | x | 10.0 | 360.9
CCOC(=O)c1cnc(N2CCN(C(=O)OCC)CC2)[nH]c1=O | 1.0 | 2.3 | 1.2 | -1.9 | 4.0 | -12.7
CCOc1ccc2c(c1)C(NC(C)=O)C(=O)N2CCN1CCOCC1 (stereo not drawn) | 5.5 | -2.7 | 56.7* | -5.2 | -8.0 | -8.9
CC(=O)c1c(-c2ccccc2)c2cc(Cl)ccc2n(C)c1=O | -26.6 | -1.3 | -1.4 | -3.6 | -3.1 | 14.6
CN1C(=O)[C@@H]2[C@@H]3C[C@@H]([C@H]4ON=C(c5ccccc5OCC#N)[C@@H]34)[C@@H]2C1=O | 1.8 | -2.1 | 17.3 | -0.5 | 5.2 | 1.4
CCOC(=O)c1cnc2c(ccc3ccccc32)c1NCCN(C)C | 45.5* | 11.6* | 8.9 | 0.0 | 8.6 | -2.0
NNC(=O)c1ccccc1OCc1ccccc1 | -13.8 | -1.5 | 12.2 | -3.6 | 14.7 | -16.9
C#CCOC(=O)c1ccc(-n2cncn2)nc1 | 1.9 | -3.2 | -6.1 | -1.3 | 42.4* | -6.5
Cc1ccn2c(CN(C)CCn3nc(C)cc3C)c(C(=O)N3CCCCCC3)nc2c1 | -23.6 | -2.0 | 3.3 | -2.1 | -0.1 | 0.9
CCN(CC)c1cccc(OC(=O)c2cccnc2Cl)c1 | -24.9 | 2.3 | 7.8 | -2.7 | 29.8 | -5.4
CC(C)(CO)NCC(O)Cn1cc(C=O)c2ccccc21 (stereo not drawn) | 0.2 | -2.0 | 14.2 | -2.7 | 13.3 | -12.2
COc1ccc(-c2sc(C(=O)c3ccc(Cl)cc3Cl)cc2CC(=O)O)cc1 | -9.2 | 10.7* | 20.6 | -1.2 | 11.2 | -10.4
CC(=O)n1c2ccccc2c2nc3ccccc3nc21 | 3.8 | 3.9 | 1.9 | 1.6 | 30.4* | 8.6
O=C(O)c1cccc(-c2ccc(/C=N/Nc3ccc([N+](=O)[O-])cc3)o2)c1 | -15.9 | 0.4 | 36.4 | -0.1 | x | 310.7*
Cc1cc2c(cc1S(=O)(=O)CCC(=O)NCCc1ccccc1)OCC(=O)N2 | -4.5 | -3.9 | 1.4 | -4.3 | 0.0 | -6.3
Cc1[nH]n(-c2ncc(-c3ccc(Cl)cc3)s2)c(=O)c1C(c1ccc(Cl)cc1)C(C#N)C#N (stereo not drawn) | -6.3 | -5.4 | 70.0* | -5.7 | 18.0 | 133.6
O=C(O)COc1ccc2c(c1)O/C(=C\c1ccco1)C2=O | -11.1 | -2.2 | 43.2 | -4.0 | 23.2 | -9.7
Cc1ccc(S(=O)(=O)NC(=O)c2ccc(-c3ccc(C)c4ccccc34)o2)cc1 | -25.4 | -4.3 | 19.4 | 4.7* | 19.1 | 5.8
COc1ccc(S(=O)(=O)Nc2nnc(Cc3ccc(OC)c(OC)c3)s2)cc1 | -41.1 | -2.9 | 11.0 | -4.1 | 3.5 | 27.7
CCOC(=O)c1cnc2c(ccc3ccccc32)c1NCCO | -5.0 | 4.4 | 7.9 | -0.6 | -93.8 | -5.8
O=[N+]([O-])c1cc([N+](=O)[O-])c(Oc2cc(F)cc(F)c2)cc1NN1CCCCC1 | x | x | x | x | x | 9.2
SMILES | DNA FID counter | VIM-2 inh | SUMO HTRF inh | IMP-1 inh | NALP1 inh | SUMO Mot1 rescue
COc1cc2c(=O)n(CCC(=O)NCC3CCCO3)c(=O)n(CC(=O)Nc3ccc(F)cc3)c2cc1OC (stereo not drawn) | -30.8 | -0.8 | 1.3 | -2.5 | 8.2 | 283.5*
Cc1ccc(Oc2ncccc2/C=N/OCc2ccc(Cl)c(Cl)c2)cc1 | -3.3 | -0.4 | -13.8 | 4.7* | -8.1 | 192.5
CCOC(=O)c1c(-c2ccccc2)nc2ccccn12 | -8.6 | 2.0 | 32.0 | -1.4 | 87.2* | x
O=c1c([N+](=O)[O-])c(NCCN2CCCCCC2)c2ccccc2n1-c1ccccc1 | 5.5 | 0.0 | -17.8 | -2.2 | 18.1 | 1.9
Cc1c(NCc2ccccc2O)c(=O)n(-c2ccccc2)n1C | -11.6 | -2.2 | 6.6 | -3.4 | 37.6* | -15.0
CCCc1cc(C(=O)Nc2cc(OC)ccc2OC)cs1 | -28.1 | -1.1 | 8.9 | 0.2 | 22.6 | 238.3
CC(=O)Oc1ccc(C(=O)Nc2cccc(-c3nnc(-c4ccco4)o3)c2)cc1 | 1.4 | -2.6 | 10.2 | 42.4* | 5.6 | -3.0
O=C(CCc1ccccc1)NNC(=O)Cc1ccccc1 | -2.5 | -1.8 | 4.3 | -0.7 | -11.6 | 4.6
O=S(=O)(NCC1CCCO1)c1cc(Cl)ccc1Cl (stereo not drawn) | 1.5 | -3.1 | -7.7 | -3.5 | -4.8 | -4.9
Cc1cc(=O)n2c3ccccc3n(C)c2n1 | -0.4 | 10.3* | 2.4 | 0.3 | 8.4 | -16.7
Cc1cc(C)c2c(c1)/C(=N/NS(=O)(=O)c1ccc(Br)cc1)CCC2 | 1.6 | -0.8 | -13.9 | -2.4 | 38.5* | 33.3
N#Cc1c(-c2ccccc2)cc(-c2ccco2)c(C#N)c1N | -20.5 | 1.3 | 52.9* | -2.7 | 20.0 | x
CC(NC(=O)CCNC(=O)c1ccccc1Cl)C1CC2CCC1C2 (stereo not drawn) | -11.4 | -2.3 | 8.4 | -3.5 | 28.4 | -6.9
O=C(Nc1ccc(Cl)cc1)OC(CN1CCCCC1)C(F)(F)F (stereo not drawn) | 5.1 | 0.5 | -11.4 | -1.3 | 25.0* | 0.7
O=C(NCc1ccco1)c1cnn2c(C(F)(F)F)cc(-c3cccs3)nc12 | 2.9 | 9.3* | 41.0 | -3.0 | -4.4 | -3.4
CCN1CCN(C(=S)Nc2cccc(Cl)c2)CC1 | -1.4 | -2.2 | 5.7 | -0.8 | -7.0 | 72.8
CC(=O)N1c2c(cc(Br)cc2S(=O)(=O)NCc2ccc3c(c2)OCO3)CC1C (stereo not drawn) | -8.2 | -3.3 | 92.4* | -2.6 | 5.1 | -9.5
CC[n+]1c(/C=C/c2ccc(N(C)C)cc2)ccc2ccccc21 | 26.9 | -7.6 | -26.6 | -9.9 | 92.2* | -18.7
O=C(NC1CCN(Cc2ccccc2)C1)c1cc(COc2ccc(F)cc2F)on1 (stereo not drawn) | 2.2 | -1.5 | -3.8 | -0.4 | 28.5* | -18.7
CCCCCCC(=O)N(O)C1CC(=O)N(Cc2ccccc2)C1=O (stereo not drawn) | -0.1 | -2.6 | -6.3 | -3.2 | 47.0* | 14.3
COc1ccc(C(=O)N/N=C\c2coc3ccccc3c2=O)cc1 | -3.0 | -4.5 | 0.3 | -1.7 | -12.5 | 8.4

Compound activity (PubChem)
